Publication PMC4586255 (DNA repair, 2010)

B1: YFP-hEXO1-F506A;F507A: MIP-box (putative PIP-box) substitution variant of YFP-hEXO1 (protein, UniProt Q9UQ84 1-846, looked up, variant F506A F507A)
Exonuclease 1: MGIQGLLQFIKEASEPIHVRKYKGQVVAVDTYCWLHKGAIACAEKLAKGEPTDRYVGFCMKFVNMLLSHGIKPILVFDGCTLPSKKEVERSRRERRQANLLKGKQLLREGKVSEARECFTRSINITHAMAHKVIKAARSQGVDCLVAPYEADAQLAYLNKAGIVQAIITEDSDLLAFGCKKVILKMDQFGNGLEIDQARLGMCRQLGDVFTEEKFRYMCILSGCDYLSSLRGIGLAKACKVLRLANNPDIVKVIKKIGHYLKMNITVPEDYINGFIRANNTFLYQLVFDPIKRKLIPLNAYEDDVDPETLSYAGQYVDDSIALQIALGNKDINTFEQIDDYNPDTAMPAHSRSHSWDDKTCQKSANVSSIWHRNYSPRPESGTVSDAPQLKENPSTVGVERVISTKGLNLPRKSSIVKRPRSAELSEDDLLSQYSLSFTKKTKKNSSEGNKSLSFSEVFVPDLVNGPTNKKSVSTPPRTRNKFATFLQRKNEESGAVVVPGTRSRAACSSDSTDCVSNKVSIQPLDETAVTDKENNLHESEYGDQEGKRLVDTDVARNSSDDIPNNHIPGDHIPDKATVFTDEESYSFESSKFTRTISPPTLGTLRSCFSWSGGLGDFSRTPSPSPSTALQQFRRKSDSPTSLPENNMSDVSQLKSEESSDDESHPLREEACSSQSQESGEFSLQSSNASKLSQCSSKDSDSEESDCNIKLLDSQSDQTSKLRLSHFSKKDTPLRNKVPGLYKSSSADSLSTTKIKPLGPARASGLSKKPASIQKRKHHNAENKPGLQIKLNELWKNFGFKKDSEKLPPCKKPLSPVRDNIQLTPEAEEDIFNKPECGRVQRAIFQ
modifications: N-terminal YFP tag
B2: hEXO1-K418A: NLS mutant (protein, UniProt Q9UQ84 1-846, looked up, variant K418A)
Exonuclease 1: MGIQGLLQFIKEASEPIHVRKYKGQVVAVDTYCWLHKGAIACAEKLAKGEPTDRYVGFCMKFVNMLLSHGIKPILVFDGCTLPSKKEVERSRRERRQANLLKGKQLLREGKVSEARECFTRSINITHAMAHKVIKAARSQGVDCLVAPYEADAQLAYLNKAGIVQAIITEDSDLLAFGCKKVILKMDQFGNGLEIDQARLGMCRQLGDVFTEEKFRYMCILSGCDYLSSLRGIGLAKACKVLRLANNPDIVKVIKKIGHYLKMNITVPEDYINGFIRANNTFLYQLVFDPIKRKLIPLNAYEDDVDPETLSYAGQYVDDSIALQIALGNKDINTFEQIDDYNPDTAMPAHSRSHSWDDKTCQKSANVSSIWHRNYSPRPESGTVSDAPQLKENPSTVGVERVISTKGLNLPRKSSIVARPRSAELSEDDLLSQYSLSFTKKTKKNSSEGNKSLSFSEVFVPDLVNGPTNKKSVSTPPRTRNKFATFLQRKNEESGAVVVPGTRSRFFCSSDSTDCVSNKVSIQPLDETAVTDKENNLHESEYGDQEGKRLVDTDVARNSSDDIPNNHIPGDHIPDKATVFTDEESYSFESSKFTRTISPPTLGTLRSCFSWSGGLGDFSRTPSPSPSTALQQFRRKSDSPTSLPENNMSDVSQLKSEESSDDESHPLREEACSSQSQESGEFSLQSSNASKLSQCSSKDSDSEESDCNIKLLDSQSDQTSKLRLSHFSKKDTPLRNKVPGLYKSSSADSLSTTKIKPLGPARASGLSKKPASIQKRKHHNAENKPGLQIKLNELWKNFGFKKDSEKLPPCKKPLSPVRDNIQLTPEAEEDIFNKPECGRVQRAIFQ
modifications: N-terminal YFP tag
B3: YFP-hEXO1-S702X: COOH-terminally truncated version of YFP-hEXO1, truncated from amino acid 702 (protein, UniProt Q9UQ84 1-701, looked up, fragment)
chain: MGIQGLLQFIKEASEPIHVRKYKGQVVAVDTYCWLHKGAIACAEKLAKGEPTDRYVGFCMKFVNMLLSHGIKPILVFDGCTLPSKKEVERSRRERRQANLLKGKQLLREGKVSEARECFTRSINITHAMAHKVIKAARSQGVDCLVAPYEADAQLAYLNKAGIVQAIITEDSDLLAFGCKKVILKMDQFGNGLEIDQARLGMCRQLGDVFTEEKFRYMCILSGCDYLSSLRGIGLAKACKVLRLANNPDIVKVIKKIGHYLKMNITVPEDYINGFIRANNTFLYQLVFDPIKRKLIPLNAYEDDVDPETLSYAGQYVDDSIALQIALGNKDINTFEQIDDYNPDTAMPAHSRSHSWDDKTCQKSANVSSIWHRNYSPRPESGTVSDAPQLKENPSTVGVERVISTKGLNLPRKSSIVKRPRSAELSEDDLLSQYSLSFTKKTKKNSSEGNKSLSFSEVFVPDLVNGPTNKKSVSTPPRTRNKFATFLQRKNEESGAVVVPGTRSRFFCSSDSTDCVSNKVSIQPLDETAVTDKENNLHESEYGDQEGKRLVDTDVARNSSDDIPNNHIPGDHIPDKATVFTDEESYSFESSKFTRTISPPTLGTLRSCFSWSGGLGDFSRTPSPSPSTALQQFRRKSDSPTSLPENNMSDVSQLKSEESSDDESHPLREEACSSQSQESGEFSLQSSNASKLSQCSSKDSD
modifications: N-terminal YFP tag

Tests used:
[1] = tested on: PCNA replication foci in NIH3T3 cells; type: cell-based, murine; conditions: for Small foci (CFP-PCNA) / Large foci (CFP-PCNA) / Mid Foci (CFP-PCNA): CFP channel (CFP-PCNA) in cells co-expressing the hEXO1 protein, 50 co-transfected cells; for Small foci (CFP-PCNA): early S-phase foci; for Large foci (CFP-PCNA): late S-phase foci; for Mid Foci (CFP-PCNA): mid S-phase foci; for foci formation and co-localization with PCNA during S-phase: NIH3T3 cells co-transfected with CFP-PCNA, 24–48 h; for sub-cellular localization: NIH3T3 cells, confocal imaging
Summary of the method: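 Murine NIH3T3 cells were kept in DMEM with 10% FBS and penicillin/streptomycin at 37 °C, 10% CO₂. Cells (2*10⁵ per glass-bottom dish) were seeded 24 h before ExGen500 co-transfection with 3 μg total plasmid (CFP-PCNA plus YFP fusion). Confocal imaging at 24–48 h. Co-transfected cells were counted and binned by pattern, e.g. "no foci" (diffuse CFP-PCNA, diffuse nuclear YFP).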

[2] = tested on: hMLH1; conditions: MIP-box mutant; ref [52]; cited from earlier work
[3] = tested on: laser induced DNA double strand breaks in HeLa cells; type: cell-based; conditions: laser irradiation
[4] = tested on: laser induced DNA double strand breaks in HeLa cells; conditions: NLS mutant, ref [43]; cited from earlier work
[5] = tested on: hMLH1; test: Interaction of hEXO1 variants with hMLH1; type: binding, human; conditions: GST-hMLH1 pull-down, 35S-labeled IVTT protein; Fig. S1

| Molecule | Small foci (CFP-PCNA) [1] [%] | Large foci (CFP-PCNA) [1] [%] | Mid Foci (CFP-PCNA) [1] [%] | effect of expression on S-phase distribution ([1]; NIH3T3 cells co-expressing CFP-PCNA) | foci formation and co-localization with PCNA during S-phase [1] | sub-cellular localization [1] | influence of mutation on hEXO1 hMLH1 interaction [2] | nuclear translocation in response to laser induced DNA damage [3] | nuclear localization in untreated cells [4] | hMLH1 interaction [5] |
| --- | --- | --- | --- | --- | --- | --- | --- | --- | --- | --- |
| B1 | 4 | 0 | 0 | only very few S-phase cells, co-expressing this variant and PCNA were observed | unable to associate with PCNA in replication foci | higher degree of cytoplasmic distribution | influence hEXO1 hMLH1 interactions | – | – | – |
| B2 | – | – | – | – | – | – | – | translocated from the cytoplasm into the nucleus in response to laser induced DNA damage | excluded from the nucleus in untreated cells | – |
| B3 | 18 | 8 | 20 | – | none of the variant proteins were able to form foci or co-localize with PCNA during S-phase | strictly nuclear | – | – | – | sustain partial hMLH1 interaction |
